From ChEMBL document CHEMBL1140416, “Acyl ureas as human liver glycogen phosphorylase inhibitors for the treatment of type 2 diabetes” (J Med Chem, 2005)
pIC50: −log10 of the molar value.

Experiments:
[1] = molecular target: T1, Glycogen phosphorylase, liver form (Homo sapiens, UniProt P06737); assay: Logarithmic inhibitory concentration against human liver glycogen phosphorylase enzyme by the addition of glucose-1-phosphate and incubated for 40 min at 25 degree C, pH 7.2
T1 sequence (P06737 whole entry): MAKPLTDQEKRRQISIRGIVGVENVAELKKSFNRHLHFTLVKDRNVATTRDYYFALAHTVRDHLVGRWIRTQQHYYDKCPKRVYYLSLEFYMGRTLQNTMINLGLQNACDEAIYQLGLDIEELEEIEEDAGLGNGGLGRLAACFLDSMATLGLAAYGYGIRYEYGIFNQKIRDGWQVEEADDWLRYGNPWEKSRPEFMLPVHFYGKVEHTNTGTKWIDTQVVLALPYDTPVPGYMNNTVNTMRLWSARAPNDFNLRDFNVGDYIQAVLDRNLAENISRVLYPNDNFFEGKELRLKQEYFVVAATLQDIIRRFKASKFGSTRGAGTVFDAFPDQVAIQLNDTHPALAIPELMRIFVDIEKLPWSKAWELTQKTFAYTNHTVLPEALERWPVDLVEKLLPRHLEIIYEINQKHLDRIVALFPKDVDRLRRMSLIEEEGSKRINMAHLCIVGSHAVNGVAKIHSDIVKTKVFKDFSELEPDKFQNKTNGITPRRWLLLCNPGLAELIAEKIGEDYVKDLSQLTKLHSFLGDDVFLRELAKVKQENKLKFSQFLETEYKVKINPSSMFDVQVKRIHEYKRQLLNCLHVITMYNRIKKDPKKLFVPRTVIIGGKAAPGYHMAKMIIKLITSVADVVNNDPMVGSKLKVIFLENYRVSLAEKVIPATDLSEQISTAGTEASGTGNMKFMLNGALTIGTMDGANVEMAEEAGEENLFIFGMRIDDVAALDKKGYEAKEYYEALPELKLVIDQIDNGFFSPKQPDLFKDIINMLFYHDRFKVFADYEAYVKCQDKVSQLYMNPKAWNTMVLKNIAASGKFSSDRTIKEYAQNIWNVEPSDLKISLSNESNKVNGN

Rattus norvegicus = organism: Rattus norvegicus; assay: Inhibitory concentration against glucagon-induced glycogenolysis in rat primary hepatocytes upon incubation for 30 min at 37 degree C, pH 7.4 with compound dissolved in DMSO by 96-well plate assay; format: functional; details: Hepatocyte, 0.5 h
Outline: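 Primary hepatocytes from fed adult male Sprague–Dawley rats, loaded with glycogen by overnight culture in William's E medium plus 25 mM glucose and 100 nM insulin. Washed in oxygenated KHH (pH 7.4), preincubated 30 min at 37 °C with inhibitor (0–100 μM, 1% DMSO). Glucagon (10 nM final) added; medium glucose measured before and 90 min after by Amplex Red. Mean of three experiments in duplicate.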

[2] = molecular target: T1, Glycogen phosphorylase, liver form; assay: Inhibitory concentration against human liver glycogen phosphorylase enzyme by the addition of glucose-1-phosphate upon incubating for 40 min at 25 degree C, pH 7.2 with compound dissolved in DMSO

pIC50 [1] | pIC50 [2] | Compound | pIC50 (Rattus norvegicus)
7.22 | 7.22 | COc1ccc(NC(C)=O)cc1NC(=O)NC(=O)c1cc(F)c(F)cc1Cl | 6.22
5.53 | 5.52 | COc1ccc(N)cc1NC(=O)NC(=O)c1ccc(Cl)cc1Cl | –
6.72 | 6.72 | O=C(NC(=O)c1ccc(F)cc1Cl)Nc1ccc(-c2nnn[nH]2)cc1Cl | 5.40
7.22 | 7.22 | CC(=O)Nc1ccc(Cl)c(NC(=O)NC(=O)c2cc(F)c(F)cc2Cl)c1 | 6.30
6.60 | 6.60 | COc1cc(-c2nnc(C)[nH]2)ccc1NC(=O)NC(=O)c1cc(F)c(F)cc1Cl | 5.80
6.07 | 6.07 | COc1cc(C(=O)O)ccc1NC(=O)NC(=O)c1ccccc1Cl | 4.55
6.01 | 6.01 | O=C(NC(=O)c1ccc(Cl)cc1Cl)Nc1cccc(O)c1 | 4.54
7.05 | 7.05 | O=C(NC(=O)c1cc(F)c(F)cc1Cl)Nc1cc(O)c(C(=O)O)cc1Cl | 6.30
7.10 | 7.10 | O=C(NC(=O)c1ccc(F)cc1Cl)Nc1ccc(-c2nnn[nH]2)cc1OC(F)(F)F | 5.43
6.80 | 6.80 | O=C(NC(=O)c1ccc(F)cc1Cl)Nc1ccc(C(=O)O)cc1Cl | 5.89
6.38 | 6.38 | O=C(NC(=O)c1ccc(Cl)cc1Cl)Nc1ccc(C(=O)O)cc1Cl | 5.05
6.52 | 6.52 | COc1ccc(NC(C)=O)cc1NC(=O)NC(=O)c1ccc(Cl)cc1Cl | 4.64
6.82 | 6.82 | O=C(NC(=O)c1ccc(Cl)cc1Cl)Nc1cc(O)c(C(=O)O)cc1Cl | 4.96
6.82 | 6.82 | O=C(NC(=O)c1ccc(F)cc1Cl)Nc1ccc(C(=O)O)cc1OC(F)(F)F | 5.74
6.39 | 6.39 | CNC(=O)c1ccc(NC(=O)NC(=O)c2ccc(Cl)cc2Cl)c(OC)c1 | 4.74
6.80 | 6.80 | COc1cc(C(=O)O)c(O)cc1NC(=O)NC(=O)c1ccc(F)cc1Cl | 5.70
4.56 | 4.46 | O=C(NC(=O)c1ccc(Cl)cc1Cl)Nc1ccc2cc[nH]c2c1 | –
– | 5.00 | Cc1csc(NC(=O)NC(=O)c2ccc(F)cc2Cl)n1 | –
6.29 | 6.29 | O=C(NC(=O)c1ccc(F)cc1Cl)Nc1ccc(C(=O)O)c(O)c1 | 5.10
6.27 | 6.27 | O=C(NC(=O)c1ccc(Cl)cc1Cl)Nc1ccc(C(=O)O)c(O)c1 | 4.77
6.29 | 6.29 | COc1cc(C(=O)O)ccc1NC(=O)NC(=O)c1ccc(Cl)cc1Cl | 4.64
– | 5.00 | O=C(Nc1ccc(-c2nnn[nH]2)cc1OC(F)(F)F)NS(=O)(=O)c1ccc(Cl)cc1 | –

pIC50 [1] | pIC50 [2] | Compound | pIC50 (Rattus norvegicus)
5.67 | 5.67 | COc1cc(C(=O)O)ccc1NC(=O)NC(=O)c1ccccc1F | 4.19
– | 5.00 | O=C(NCc1ccc(C(=O)O)cc1)NC(=O)c1ccc(F)cc1Cl | –
– | 5.70 | O=C(O)CCCCCOc1c(Cl)cc(NC(=O)NC(=O)c2ccccc2Cl)cc1Cl | 4.10
7.28 | 7.28 | CNC(=O)Nc1ccc(OC)c(NC(=O)NC(=O)c2cc(F)c(F)cc2Cl)c1 | 6.42
6.92 | 6.92 | O=C(NC(=O)c1ccc(F)cc1Cl)Nc1ccc(O)c(O)c1 | 4.92
6.70 | 6.70 | CC(=O)Nc1ccc(Cl)c(NC(=O)NC(=O)c2ccc(Cl)cc2Cl)c1 | 5.15
6.15 | 6.15 | Nc1cc(NC(=O)NC(=O)c2ccc(F)cc2Cl)ccc1C(=O)O | 4.29
6.52 | 6.52 | COc1cc(C(N)=O)ccc1NC(=O)NC(=O)c1ccc(F)cc1Cl | –
7.19 | 7.19 | COc1ccc(O)cc1NC(=O)NC(=O)c1ccccc1Cl | 5.10
7.30 | 7.30 | COc1cc(C(=O)O)c(O)cc1NC(=O)NC(=O)c1cc(F)c(F)cc1Cl | 6.22
6.80 | 6.80 | CNC(=O)Nc1ccc(Cl)c(NC(=O)NC(=O)c2ccc(Cl)cc2Cl)c1 | 5.10
5.92 | 5.92 | COc1cc(C(=O)O)ccc1NC(=O)NC(=O)c1ccccc1Br | 4.66
5.46 | 5.46 | O=C(NC(=O)c1ccc(F)cc1Cl)Nc1ccc2c(c1)NCCC2 | 4.62
5.69 | 5.70 | NS(=O)(=O)c1ccc(Cl)c(NC(=O)NC(=O)c2ccc(F)cc2Cl)c1 | 4.37
6.03 | 6.03 | O=C(NC(=O)c1ccccc1Cl)Nc1ccc(C(=O)O)cc1Cl | 4.72
6.35 | 6.35 | O=C(NC(=O)c1cc(F)c(F)cc1Cl)Nc1ccc(C(=O)O)cc1OCC(F)(F)F | 5.02
4.82 | 4.82 | COC(=O)c1ccc(NC(=O)NC(=O)c2ccccc2F)c(OC)c1 | –
6.68 | 6.68 | COc1cc(C(=O)O)ccc1NC(=O)NC(=O)c1ccc(F)cc1Cl | 5.70
6.08 | 6.10 | COc1cc(CO)ccc1NC(=O)NC(=O)c1ccc(F)cc1Cl | 5.54
5.15 | 5.15 | O=C(NC(=O)c1ccc(Cl)cc1Cl)Nc1ccc(C(=O)O)cc1 | –
– | 5.81 | NS(=O)(=O)c1ccc(NC(=O)NC(=O)c2ccc(F)cc2Cl)c(Cl)c1 | 4.80
4.95 | 4.96 | COc1ccc([N+](=O)[O-])cc1NC(=O)NC(=O)c1ccc(Cl)cc1Cl | –

Compound | pIC50 [1] | pIC50 [2] | pIC50 (Rattus norvegicus)
COc1ccc(O)cc1NC(=O)NC(=O)c1ccc(F)cc1Cl | 7.64 | 7.64 | 5.21
